Results from ChEMBL document CHEMBL4038284, “Synthesis of novel quinoline-based 4,5-dihydro-1H-pyrazoles as potential anticancer, antifungal, antibacterial and antiprotozoal agents” (Eur J Med Chem, 2017).
Active and inactive are the calls of the source. No cut-off for these calls is given here.

Legend:
[1] = system: OVCAR-4; test: Growth inhibition of human OVCAR4 cells at 10 uM incubated for 48 hrs by sulforhodamine B assay; type: functional, cell-based
Summary of the method: (§1)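 NCI 60-line panel, single 10 μM dose. Cells were grown in RPMI-1640 with 5% FBS and 2 mM L-glutamine and pre-incubated 24 h before compound addition (DMSO stock). Exposure was 48 h at 37 °C, 5% CO2. Cells were fixed with cold TCA (10% final), stained with 0.4% SRB, bound dye dissolved in 10 mM Tris base, A515 read. Growth was taken relative to time-zero and untreated control plates.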

[2] = system: SNB-19; test: Growth inhibition of human SNB19 cells at 10 uM incubated for 48 hrs by sulforhodamine B assay; type: functional, cell-based
Summary of the method: (§2)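 NCI-60 single-dose screen at 10 µM for 48 h. Cells were grown in RPMI-1640 with 5% FBS and 2 mM L-glutamine and preincubated 24 h before compound. Time-zero plates were TCA-fixed at compound addition. After exposure, cells were TCA-fixed, stained with SRB and read at 515 nm. Percentage growth was calculated against time-zero and untreated-control absorbances.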

[3] = system: SK-MEL-5; test: Growth inhibition of human SK-MEL-5 cells at 10 uM incubated for 48 hrs by sulforhodamine B assay; type: functional, cell-based; summary of the method: as §2
[4] = system: Klebsiella pneumoniae; test: Antibacterial activity against ESBL positive Klebsiella pneumoniae ATCC 700603 after 24 hrs by resazurin dye based microdilution assay; type: functional; settings: Klebsiella pneumoniae, 700603, 24 h
Summary of the method: (§3)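 MIC taken as the lowest concentration giving visible inhibition and/or by resazurin (1 mg/mL). Gentamicin was the control. Run in duplicate, repeated at least three times.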

[5] = system: NCI-H460; test: Growth inhibition of human NCI-H460 cells at 10 uM incubated for 48 hrs by sulforhodamine B assay; type: functional, cell-based; summary of the method: as §1
[6] = system: SK-MEL-2; test: Growth inhibition of human SK-MEL-2 cells at 10 uM incubated for 48 hrs by sulforhodamine B assay; type: functional, cell-based; summary of the method: as §2
[7] = system: NCI/ADR-RES; test: Growth inhibition of human NCI/ADR-RES cells at 10 uM incubated for 48 hrs by sulforhodamine B assay; type: functional, cell-based; summary of the method: as §1
[8] = system: Candida albicans; test: Growth inhibition of Candida albicans ATCC 10231 at 31.25 ug/ml incubated for 48 hrs under dark condition by broth microdilution method relative to control; type: functional; settings: ATCC 10231, 48 h, read-out: GI
Summary of the method: (§4)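 CLSI M27-A3 broth microdilution in RPMI-1640, DMSO ≤1%. Inoculum 1-5 × 10^3 CFU/mL. Incubated 48 h at 30 °C, dark. % inhibition = 100 − (OD405 test − sterility control)/(OD405 growth control − sterility control), with growth and sterility control wells. Triplicate.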

[9] = system: NCI-H322M; test: Growth inhibition of human NCI-H322M cells at 10 uM incubated for 48 hrs by sulforhodamine B assay; type: functional, cell-based; summary of the method: as §1
[10] = system: OVCAR-3; test: Growth inhibition of human OVCAR3 cells at 10 uM incubated for 48 hrs by sulforhodamine B assay; type: functional, cell-based; summary of the method: as §1
[11] = system: EKVX; test: Growth inhibition of human EKVX cells at 10 uM incubated for 48 hrs by sulforhodamine B assay; type: functional, cell-based
Summary of the method: (§5)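 NCI 60-cell-line screen at a single 10 µM dose. Cells in RPMI-1640 with 5% FBS and 2 mM L-glutamine, pre-incubated 24 h, then treated for 48 h at 37 °C. TCA fixation, sulforhodamine B staining, absorbance at 515 nm. Percentage growth calculated against time-zero and untreated controls.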

[12] = system: Cryptococcus neoformans; test: Growth inhibition of Cryptococcus neoformans ATCC 32264 at 3.4 ug/ml incubated for 48 hrs under dark condition by broth microdilution method relative to control; type: functional; settings: ATCC 32264, 48 h, read-out: GI
[13] = system: ACHN; test: Growth inhibition of human ACHN cells at 10 uM incubated for 48 hrs by sulforhodamine B assay; type: functional, cell-based; summary of the method: as §5
[14] = system: U-937; test: Cytotoxicity against human U937 cells after 72 hrs by MTT assay; type: cell-based; settings: u-937, 72 h
Summary of the method: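 Exponentially growing U-937 at 1 × 10^5 cells/mL in RPMI-1640 with 10% FBS were exposed to 200, 50, 12.5 and 3.125 µg/mL for 72 h at 37 °C, 5% CO2. MTT for 3 h, stopped with isopropanol/SDS, formazan read at 570 nm, blank-corrected. LC50 by Probit from % viability against untreated cells. Triplicate, at least two independent experiments.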

[15] = system: OVCAR-8; test: Growth inhibition of human OVCAR8 cells at 10 uM incubated for 48 hrs by sulforhodamine B assay; type: functional, cell-based; summary of the method: as §1
[16] = system: RPMI-8226; test: Growth inhibition of human RPMI8226 cells at 10 uM incubated for 48 hrs by sulforhodamine B assay; type: functional, cell-based; summary of the method: as §1
[17] = system: HCT-15; test: Growth inhibition of human HCT15 cells at 10 uM incubated for 48 hrs by sulforhodamine B assay; type: functional, cell-based; summary of the method: as §5
[18] = system: Klebsiella pneumoniae; test: Antibacterial activity against carbapenemase positive Klebsiella pneumoniae BAA 1705 after 24 hrs by resazurin dye based microdilution assay; type: functional; settings: BAA 1705, 24 h; summary of the method: as §3
[19] = system: Hs-578T; test: Growth inhibition of human Hs578T cells at 10 uM incubated for 48 hrs by sulforhodamine B assay; type: functional, cell-based; summary of the method: as §1
[20] = system: Cryptococcus neoformans; test: Growth inhibition of Cryptococcus neoformans ATCC 32264 at 125 ug/ml incubated for 48 hrs under dark condition by broth microdilution method relative to control; type: functional; settings: ATCC 32264, 48 h, read-out: GI; summary of the method: as §4
[21] = system: SW-620; test: Growth inhibition of human SW620 cells at 10 uM incubated for 48 hrs by sulforhodamine B assay; type: functional, cell-based; summary of the method: as §2
[22] = system: NCI-H23; test: Growth inhibition of human NCI-H23 cells at 10 uM incubated for 48 hrs by sulforhodamine B assay; type: functional, cell-based; summary of the method: as §1
[23] = system: HCC 2998; test: Growth inhibition of human HCC2998 cells at 10 uM incubated for 48 hrs by sulforhodamine B assay; type: functional, cell-based; summary of the method: as §5
[24] = system: Candida albicans; test: Growth inhibition of Candida albicans ATCC 10231 at 250 ug/ml incubated for 48 hrs under dark condition by broth microdilution method relative to control; type: functional; settings: ATCC 10231, 48 h, read-out: GI; summary of the method: as §4
[25] = system: MDA-MB-435; test: Growth inhibition of human MDA-MB-435 cells at 10 uM incubated for 48 hrs by sulforhodamine B assay; type: functional, cell-based; summary of the method: as §1
[26] = system: CCRF-CEM; test: Growth inhibition of human CCRF-CEM cells at 10 uM incubated for 48 hrs by sulforhodamine B assay; type: functional, cell-based; summary of the method: as §5
[27] = system: SF-295; test: Growth inhibition of human SF295 cells at 10 uM incubated for 48 hrs by sulforhodamine B assay; type: functional, cell-based; summary of the method: as §1
[28] = system: IGROV-1; test: Growth inhibition of human IGROV1 cells at 10 uM incubated for 48 hrs by sulforhodamine B assay; type: functional, cell-based; summary of the method: as §1
[29] = system: Candida albicans; test: Growth inhibition of Candida albicans ATCC 10231 at 7.8 ug/ml incubated for 48 hrs under dark condition by broth microdilution method relative to control; type: functional; settings: ATCC 10231, 48 h, read-out: GI; summary of the method: as §4
[30] = system: UACC-257; test: Growth inhibition of human UACC257 cells at 10 uM incubated for 48 hrs by sulforhodamine B assay; type: functional, cell-based; summary of the method: as §2
[31] = system: K562; test: Growth inhibition of human K562 cells at 10 uM incubated for 48 hrs by sulforhodamine B assay; type: functional, cell-based; summary of the method: as §1
[32] = system: SR; test: Growth inhibition of human SR cells at 10 uM incubated for 48 hrs by sulforhodamine B assay; type: functional, cell-based; summary of the method: as §2

| SMILES | growth inhibition (GI) [1] | growth inhibition (GI) [2] | growth inhibition (GI) [3] | MIC [4] [µg/mL] | growth inhibition (GI) [5] | growth inhibition (GI) [6] | growth inhibition (GI) [7] | inhibition of growth at 31.25 µg/mL [8] [%] | growth inhibition (GI) [9] | growth inhibition (GI) [10] | growth inhibition (GI) [11] | inhibition of growth at 3.4 µg/mL [12] [%] | growth inhibition (GI) [13] | LC50 [14] [µg/mL] | growth inhibition (GI) [15] | growth inhibition (GI) [16] | growth inhibition (GI) [17] | MIC [18] [µg/mL] | growth inhibition (GI) [19] | inhibition of growth at 125 µg/mL [20] [%] | further results |
| --- | --- | --- | --- | --- | --- | --- | --- | --- | --- | --- | --- | --- | --- | --- | --- | --- | --- | --- | --- | --- | --- |
| Clc1ccc(C2=NN(c3ccccc3)C(c3cccc(Nc4ccnc5cc(Cl)ccc45)c3)C2)cc1 (centres undefined) | inactive | inactive | inactive | > 1000 | inactive | inactive | inactive | 4.92 | inactive | inactive | inactive | 0 | inactive | > 200 | inactive | inactive | inactive | > 1000 | inactive | 14.6 | growth inhibition (GI) [21]: inactive; growth inhibition (GI) [22]: inactive; growth inhibition (GI) [23]: inactive; inhibition of growth at 250 µg/mL [24]: 19.8%; growth inhibition (GI) [25]: inactive; growth inhibition (GI) [26]: inactive; growth inhibition (GI) [27]: inactive; growth inhibition (GI) [28]: inactive; inhibition of growth at 7.8 µg/mL [29]: 3.8%; growth inhibition (GI) [30]: inactive; growth inhibition (GI) [31]: inactive; growth inhibition (GI) [32]: inactive |
| COc1cc(C2=NN(c3ccc(Cl)cc3)C(c3cccc(Nc4ccnc5cc(Cl)ccc45)c3)C2)cc(OC)c1OC (centres undefined) | inactive | inactive | inactive | > 1000 | inactive | inactive | inactive | 8.05 | inactive | inactive | inactive | 8.08 | inactive | > 200 | inactive | inactive | inactive | > 1000 | inactive | 17.1 | growth inhibition (GI) [21]: inactive; growth inhibition (GI) [22]: inactive; growth inhibition (GI) [23]: inactive; inhibition of growth at 250 µg/mL [24]: 26.5%; growth inhibition (GI) [25]: inactive; growth inhibition (GI) [26]: inactive; growth inhibition (GI) [27]: inactive; growth inhibition (GI) [28]: inactive; inhibition of growth at 7.8 µg/mL [29]: 4.21%; growth inhibition (GI) [30]: inactive; growth inhibition (GI) [31]: inactive; growth inhibition (GI) [32]: inactive |
